For data set [1], the system named is Leishmania donovani. The data set is described as follows: Antileishmanial activity against Leishmania donovani MHOM/IN/80/Dd8 promastigotes at 10 ug/ml after 72 hrs. The class given is functional. The essentials:
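Promastigotes were transfected with firefly luciferase and kept in medium 199 with 10% foetal calf serum, penicillin/streptomycin and G418. Late-log cells (5×10⁵/well) were exposed for 72 h to serial dilutions (1–10 range) in DMSO, with DMSO controls. Luminescence was read with Steady-Glo. % inhibition = (N − n)×100/N, using mean RLU of control (N) and treated (n) wells.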

A short description of data set [2]: (§1) Selectivity index, ratio of CC50 for mouse J774A1 cells to IC50 for Leishmania donovani MHOM/IN/80/Dd8 amastigotes. It is filed as functional, J774.A1. A digest of the protocol: (§2)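 Ratio of J774A.1 CC50 (MTT, 72 h) to IC50 from the luciferase assay on intracellular amastigotes in J774A.1 macrophages (72 h exposure).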
Data set [3] in a line: Cytotoxicity against mouse J774A1 cells after 72 hrs by MTT assay. The class given is cell-based, J774.A1. A digest of the protocol:
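J774A.1 cells were kept in RPMI with 10% foetal calf serum and gentamycin. Cells (1×10⁴/well) were exposed to graded concentrations diluted from DMSO stocks for 72 h at 37 °C in humidified CO₂. MTT (5 mg/ml stock in PBS) was added for 2 h, and formazan was dissolved in DMSO and read at 544 nm. CC50 was the concentration giving 50% viability loss versus medium-only cells, estimated by template.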

The test system of data set [4] is Leishmania donovani. Nature of the data set: Antileishmanial activity against Leishmania donovani MHOM/IN/80/Dd8 amastigotes infected in mouse J774A.1 cells after 72 hrs. Particulars: MHOM/IN/80/Dd8, J774.A1, 72 h. The class given is functional, organism-based. A digest of the protocol:
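J774A.1 macrophages (1.5×10⁴/well) were cultured in RPMI-1640 with 10% foetal calf serum at 37 °C in CO₂. After 24 h they were infected with stationary-phase luciferase-transfected promastigotes (2.25×10⁵/well), which transform into amastigotes. Test material (0.25–10 range) in complete medium was then applied for 72 h. Steady-Glo luminescence of treated wells was compared with untreated controls.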

Data set [5] deals with Leishmania donovani. The data set is described as follows: Antileishmanial activity against Leishmania donovani MHOM/IN/80/Dd8 amastigotes infected in golden hamster at 50 mg/kg, ip administered 5 times per day for 5 days. It is filed as functional. The essentials:
(§3)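 Golden hamsters infected with L. donovani MHOM/IN/80/Dd8 were randomized into groups by parasite burden, 4–6 animals per sample. Intraperitoneal dosing began 2 days after biopsy. Post-treatment biopsy was taken on day 7 after the last dose, and amastigotes were counted by Giemsa staining. Percentage inhibition was calculated from actual and initial counts in treated animals and the fold increase in untreated controls.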

Data set [6] relates to Leishmania donovani. The data set is described as follows: Antileishmanial activity against Leishmania donovani MHOM/IN/80/Dd8 amastigotes infected in golden hamster at 20 mg/kg, ip administered 5 times per day for 5 days. The class given is functional. The note with it: route intraperitoneal. The essentials: as §3
Data set [7] deals with Leishmania donovani. Nature of the data set: Antileishmanial activity against Leishmania donovani MHOM/IN/80/Dd8 promastigotes at 0.5 ug/ml after 72 hrs. It is filed as functional.
For data set [8], the system named is J774.A1. The description is as §1. The class given is functional. The essentials:
as §2

Data set [9] deals with Leishmania donovani. The data set is described as follows: Antileishmanial activity against Leishmania donovani MHOM/IN/80/Dd8 promastigotes at […] after 72 hrs. The class given is functional, organism-based.
Data set [10] concerns Leishmania donovani. The data set is described as follows: Antileishmanial activity against Leishmania donovani MHOM/IN/80/Dd8 amastigotes infected in golden hamster at 40 mg/kg, ip administered 5 times per day for 5 days. The class given is functional, organism-based. Also on record: dose 40 mg/kg. A digest of the protocol:
as §3

Values after ≈ are worked out from the molar mass of the structure shown. Active and inactive are the calls of the source. The rule behind the calls is not given here.

As usually defined, the CC50 is the concentration at which the toxic effect on the cells reaches its halfway point. Low readings indicate greater toxicity to the cells, high ones lower toxicity to the cells. For orientation: IC50 means the concentration needed to halve the response being measured. The low end stands for inhibition by little substance, the high end for a need for much substance.

With `COc1ccc(-c2cc(SC)nc(Nc3nc(NCCN4CCOCC4)nc(NCCN4CCOCC4)n3)n2)cc1OC`, in data set [1], the result was inactive.
As to `COc1cc(-c2cc(SC)nc(Nc3nc(N4CCOCC4)nc(N4CCOCC4)n3)n2)cc(OC)c1OC`, the “Ratio CC50/IC50” value in data set [2] was 1.54. The molecule also had a CC50 at 72 h in data set [3] of 10.8 µg/mL (≈ 19.5 µM). This molecule had an Activity in [1] of 80.8%. Besides, the IC50 in data set [4] was determined as 7.02 µg/mL (≈ 12.6 µM).
As for `CCN(CC)CCNc1nc(NCCN(CC)CC)nc(Nc2nc(SC)cc(-c3cc(OC)c(OC)c(OC)c3)n2)n1`, the outcome in data set [1] was inactive.
Turning to `COc1cc(-c2cc(SC)nc(Nc3nc(N4CCCCC4)nc(N4CCCCC4)n3)n2)cc(OC)c1OC`, in data set [2], the “Ratio CC50/IC50” value is given as 28.7. In [3], this molecule displayed a 50% cytotoxic concentration (CC50) at 72 h of 51.7 µg/mL (≈ 93.5 µM). In addition, the Activity in data set [1] is given as 90.8%; in data set [5] (route intraperitoneal) it was 56.58%. This molecule also showed an IC50 in [4] of 1.8 µg/mL (≈ 3.26 µM).
The molecule `COc1cc(-c2cc(NCCN3CCOCC3)nc(N)n2)cc(OC)c1OC` had an Activity in data set [1] of 68.5%.
For `COc1cc(-c2cc(SC)nc(Nc3nc(N4CCN(C)CC4)nc(N4CCN(C)CC4)n3)n2)cc(OC)c1OC`, the “Ratio CC50/IC50” value in [2] amounted to 12.34. In data set [3], this molecule came in with a CC50 at 72 h of 16.5 µg/mL (≈ 28.4 µM). This molecule had an Activity in data set [1] of 99.5%. In addition, half-maximal inhibition in data set [4] (IC50) required 1.34 µg/mL (≈ 2.3 µM).
The molecule `COc1cc(-c2cc(SC)nc(Nc3nc(NCCCN4CCOCC4)nc(NCCCN4CCOCC4)n3)n2)cc(OC)c1OC` yielded an Activity in data set [1] of 75.2%.
In turn, `COc1cc(-c2cc(N3CCOCC3)nc(N)n2)cc(OC)c1OC` gave an Activity in [1] of 43.9%.
On to `N=C(N)c1ccc(OCCCCCOc2ccc(C(=N)N)cc2)cc1` [PENTAMIDINE], for which the results for the Activity in [6] and in data set [7] were 84.1% and 85%, respectively. The molecule also returned a CC50 at 72 h in data set [3] of 31.3 µg/mL (≈ 92 µM).
For the molecule `COc1cc(-c2cc(SC)nc(Nc3nc(NC(C)C)nc(NC(C)C)n3)n2)cc(OC)c1OC`, in [2], the “Ratio CC50/IC50” value was found to be 1.82. The same molecule registered a CC50 at 72 h in data set [3] of 1.9 µg/mL (≈ 3.8 µM). The Activity in [1] came out at 94.5%. Moreover, in [4], half-maximal inhibition (IC50) was put at 1.04 µg/mL (≈ 2.08 µM).
Turning to `CCN1CCN(c2nc(Nc3nc(SC)cc(-c4cc(OC)c(OC)c(OC)c4)n3)nc(N3CCN(CC)CC3)n2)CC1`, the “Ratio CC50/IC50” value in data set [2] was 6. Further, it took 27.4 µg/mL (≈ 44.8 µM) to reach half-maximal cytotoxicity in data set [3] (CC50 at 72 h). Moreover, in data set [1], the Activity was 100%. This molecule also had an IC50 in data set [4] of 4.56 µg/mL (≈ 7.47 µM).
As to `COc1ccc(-c2cc(SC)nc(Nc3nc(NC(C)(C)C)nc(NC(C)(C)C)n3)n2)cc1OC`, in [1], the outcome was inactive.
`COc1ccc(-c2cc(SC)nc(Nc3nc(NC(C)C)nc(NC(C)C)n3)n2)cc1OC`: the outcome in [1] was inactive.
Still for that read-out and setting: next, `CCCCNc1nc(NCCCC)nc(Nc2nc(SC)cc(-c3cc(OC)c(OC)c(OC)c3)n2)n1`: 75.5%.
Turning to `CCN(CC)CCNc1cc(-c2cc(OC)c(OC)c(OC)c2)nc(N)n1`, the “Ratio CC50/IC50” value in data set [2] came out at 15.92. The same molecule displayed a CC50 at 72 h in data set [3] of 81.5 µg/mL (≈ 217 µM). Also, the Activity in data set [1] came to 95.1%; in data set [5] (route intraperitoneal), 48.46%. In data set [4], this molecule returned an IC50 of 5.12 µg/mL (≈ 13.6 µM).
`COc1cc(-c2cc(SC)nc(Nc3nc(NCCN4CCOCC4)nc(NCCN4CCOCC4)n3)n2)cc(OC)c1OC` returned an Activity in [1] of 42.5%.
The molecule `COc1ccc(-c2cc(SC)nc(Nc3nc(N4CCCCC4)nc(N4CCCCC4)n3)n2)cc1OC` yielded an Activity in data set [1] of 53.8%.
As to `COc1ccc(-c2cc(SC)nc(Nc3nc(N4CCN(C)CC4)nc(N4CCN(C)CC4)n3)n2)cc1OC`, the “Ratio CC50/IC50” value in data set [2] was 40.71. This molecule displayed a CC50 at 72 h in [3] of 36.2 µg/mL (≈ 65.6 µM). The same molecule had an Activity in data set [1] of 99.8%. The IC50 in [4] was found to be 0.89 µg/mL (≈ 1.61 µM).
With `COc1cc(-c2cc(N3CCCCC3)nc(N)n2)cc(OC)c1OC`, the “Ratio CC50/IC50” value in [2] is 1.47. For the same molecule, the CC50 at 72 h in data set [3] amounted to 10.4 µg/mL (≈ 30.3 µM). The Activity in data set [1] worked out at 88%. Besides, the IC50 in data set [4] stood at 7.09 µg/mL (≈ 20.6 µM).
`COc1ccc(-c2cc(SC)nc(Nc3nc(NCCCN4CCOCC4)nc(NCCCN4CCOCC4)n3)n2)cc1OC`: the Activity in data set [1] was determined as 35.2%.
The same measure, in the same setting: in the case of `COc1cc(-c2cc(NCCCN3CCOCC3)nc(N)n2)cc(OC)c1OC` it was 46.9%.
Consider `CCN1CCN(c2nc(Nc3nc(SC)cc(-c4ccc(OC)c(OC)c4)n3)nc(N3CCN(CC)CC3)n2)CC1`, for which, in data set [1], the result was inactive.
In the case of `COc1ccc(-c2cc(SC)nc(Nc3nc(N4CCOCC4)nc(N4CCOCC4)n3)n2)cc1OC`, in data set [2], the “Ratio CC50/IC50” value was found to be 2.46. In addition, the CC50 at 72 h in data set [3] amounted to 23.9 µg/mL (≈ 45.3 µM). Besides, the Activity in data set [1] stood at 90.5%. The molecule also showed an IC50 in data set [4] of 9.68 µg/mL (≈ 18.4 µM).
For `CCCNc1nc(NCCC)nc(Nc2nc(SC)cc(-c3ccc(OC)c(OC)c3)n2)n1`, the “Ratio CC50/IC50” value in data set [2] is 6.31. The molecule further returned a CC50 at 72 h in data set [3] of 14.3 µg/mL (≈ 30.5 µM). Moreover, in [1], the Activity worked out at 85.6%. The molecule further gave an IC50 in data set [4] of 2.27 µg/mL (≈ 4.82 µM).
In data set [1], `COc1cc(-c2cc(N3CCN(C)CC3)nc(N)n2)cc(OC)c1OC` gave an Activity of 63.88%.
Consider `CCN(CC)CCNc1nc(NCCN(CC)CC)nc(Nc2nc(SC)cc(-c3ccc(OC)c(OC)c3)n2)n1`, for which the “Ratio CC50/IC50” value in data set [2] amounted to 8.6. The same molecule yielded a CC50 at 72 h in data set [3] of 42 µg/mL (≈ 71.8 µM). This molecule also yielded an Activity in [1] of 94.7%. Also, half-maximal inhibition in data set [4] (IC50) required 4.88 µg/mL (≈ 8.34 µM).
With `CCCCNc1cc(-c2cc(OC)c(OC)c(OC)c2)nc(N)n1`, the “Ratio CC50/IC50” value in data set [2] is reported as 10. The CC50 at 72 h in [3] stood at 49.9 µg/mL (≈ 150 µM). Further, the Activity was 84.4% in data set [1] and 54.1% in [5] (route intraperitoneal). The molecule further registered an IC50 in data set [4] of 4.99 µg/mL (≈ 15 µM).
With `CCCNc1nc(NCCC)nc(Nc2nc(SC)cc(-c3cc(OC)c(OC)c(OC)c3)n2)n1`, in data set [3], half-maximal cytotoxicity (CC50 at 72 h) was put at 1.46 µg/mL (≈ 2.92 µM). This molecule also displayed an Activity in [1] of 86.7%.
As for sodium stibogluconate, in data set [8], the Ratio CC50/IC50 is 5.53. For the same molecule, the values for the Activity in data set [5], in data set [9] and in data set [10] were 48.5%, 40% and 92%, respectively.
For `COc1cc(-c2cc(SC)nc(Nc3nc(NC(C)(C)C)nc(NC(C)(C)C)n3)n2)cc(OC)c1OC`, in [2], the “Ratio CC50/IC50” value is listed as 3.29. The same molecule showed a CC50 at 72 h in data set [3] of 9.8 µg/mL (≈ 18.5 µM). The same molecule gave an Activity in [1] of 95.8%. The molecule further displayed an IC50 in data set [4] of 2.97 µg/mL (≈ 5.62 µM).
In turn, `CCCCNc1nc(NCCCC)nc(Nc2nc(SC)cc(-c3ccc(OC)c(OC)c3)n2)n1` yielded an Activity in data set [1] of 78.6%.

The values above are taken from ChEMBL document CHEMBL1158391, “Synthesis and antileishmanial activity of novel 2,4,6-trisubstituted pyrimidines and 1,3,5-triazines” (Eur J Med Chem, 2009).
